Each structure is given as a SMILES string.

Data on seven molecules can be found in ChEMBL document CHEMBL1125287, “Synthesis and antifolate evaluation of the 10-propargyl derivatives of 5-deazafolic acid, 5-deazaaminopterin, and 5-methyl-5-deazaaminopterin” (J Med Chem, 1992).

Assay [1] has as its system L1210. In words: Km value for its transport after influx into L1210 cells. Format: functional, cell-based. Conditions: Mus musculus.
Assay [2] concerns Mus musculus. Briefly: Antitumor effect (3 mg/kg) against EO771 mammary adenocarcinoma in mice measured as Average weight change on day 14. Format: functional. The method in brief: (§1)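 Mice implanted with EO771 mammary adenocarcinoma were dosed once daily for 5 days, starting 1 day after tumor implantation, with 10 mice per group. On day 7 and day 14 the following were recorded: average body weight change in grams, toxic deaths, tumor-free animals and average tumor volume. Volume was calculated as 4/3πr³ in mm³, and T/C is treated/control volume.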

For assay [3], the system named is Mus musculus. Briefly: Antitumor effect (3 mg/kg) against EO771 mammary adenocarcinoma in mice measured as Average weight change on day 7. The assay is classed as functional. In outline:
as §1

For assay [4], the system named is Mus musculus. Briefly: Antitumor effect (3 mg/kg) against EO771 mammary adenocarcinoma in mice measured as toxic deaths out of 10 mice tested. The assay is classed as functional. In outline:
(§2)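 EO771 mammary adenocarcinoma implanted in mice, 10 animals per group. Dosing was once daily for 5 days, starting 1 day after tumor implantation. Toxic deaths were counted over the total on the evaluation day (day 7 or day 14), together with average weight change, tumor volume (4/3πr³, treated/control) and tumor-free animals.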

Assay [5] deals with Mus musculus. In words: Antitumor effect (3 mg/kg) against EO771 mammary adenocarcinoma in mice measured as Tumor free/total on day 14. The assay is classed as functional. The method in brief:
as §1

Assay [6] concerns Mus musculus. Briefly: Antitumor effect (3 mg/kg) against EO771 mammary adenocarcinoma in mice measured as Tumor free/total on day 7. Format: functional. In outline:
as §1

Assay [7] concerns Mus musculus. Briefly: Antitumor effect (3 mg/kg) against EO771 mammary adenocarcinoma in mice measured as T/C(treated/control) on day 14. The assay is classed as functional. In outline: as §1
In assay [8] the test system is Mus musculus. Briefly: Antitumor effect (3 mg/kg) against EO771 mammary adenocarcinoma in mice measured as T/C(treated/control) on day 7. Format: functional. The method in brief: as §1
Assay [9] has as its system L1210. Briefly: k value for its transport after efflux through L1210 cells. Format: functional, Mus musculus.
Assay [10] deals with Mus musculus. In words: Antitumor effect (3 mg/kg) against EO771 mammary adenocarcinoma in mice measured as Toxic deaths/total on day 14. Format: functional. In outline: as §2
Assay [11] has as its target T1, Thymidylate synthase (Lactobacillus casei, UniProt P00469).
T1 sequence (P00469 whole entry): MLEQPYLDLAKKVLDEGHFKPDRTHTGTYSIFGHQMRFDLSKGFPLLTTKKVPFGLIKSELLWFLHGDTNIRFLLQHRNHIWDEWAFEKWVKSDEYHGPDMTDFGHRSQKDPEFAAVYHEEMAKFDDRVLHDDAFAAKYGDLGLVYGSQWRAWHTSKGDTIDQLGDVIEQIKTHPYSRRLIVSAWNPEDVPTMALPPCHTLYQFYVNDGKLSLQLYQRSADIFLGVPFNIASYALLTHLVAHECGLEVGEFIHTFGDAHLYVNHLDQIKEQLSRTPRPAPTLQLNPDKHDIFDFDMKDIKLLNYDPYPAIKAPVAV
Briefly: The compound was tested for its inhibitory activity (IC50) against thymidylate synthase(TS) derived from Lactobacillus casei. Also on record: species or system Lacticaseibacillus casei.

Assay [12] concerns the target T2, Thymidylate synthase (Homo sapiens, UniProt P04818). In words: The compound was tested for its inhibitory activity against thymidylate synthase(TS) derived from K562 cells. Format: cell-based.
The next assay relates to HL-60. Briefly: The compound was tested for its growth inhibitory activity against HL60 cells. The assay is classed as functional, cell-based. Conditions: Homo sapiens.
Assay [13] has as its system L1210. In words: The compound was tested for its growth inhibitory activity against L1210 cells. The assay is classed as functional, cell-based. The settings on record: Mus musculus.
The subject of the next assay is CCRF S-180. In words: The compound was tested for its growth inhibitory activity against S180 cells. Format: functional, cell-based. Conditions: Mus musculus.
The target in assay [14] is T2, Thymidylate synthase. Briefly: The compound was tested for its inhibitory activity against thymidylate synthase(TS) derived from H35F/F cells.
Another assay has as its target T3, Dihydrofolate reductase (Mus musculus, UniProt P00375).
T3 sequence (P00375 whole entry): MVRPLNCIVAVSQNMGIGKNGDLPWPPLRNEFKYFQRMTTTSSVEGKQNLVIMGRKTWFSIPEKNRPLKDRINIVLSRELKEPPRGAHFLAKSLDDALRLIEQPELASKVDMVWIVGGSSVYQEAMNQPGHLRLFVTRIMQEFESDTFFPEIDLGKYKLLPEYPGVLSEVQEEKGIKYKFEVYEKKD
In words: The compound was tested for its inhibitory activity against dihydrofolate reductase(DHFR) derived from L1210 cells. Format: cell-based.

In assay [15] the test system is Mus musculus. Briefly: Antitumor effect (36 mg/kg) against EO771 mammary adenocarcinoma in mice measured as average weight change on day 14. The assay is classed as functional. The method in brief:
as §1

In assay [16] the test system is Mus musculus. Briefly: Antitumor effect (36 mg/kg) against EO771 mammary adenocarcinoma in mice measured as Tumor free/total on day 14. Format: functional. The method in brief: as §1
Assay [17] deals with Mus musculus. In words: Antitumor effect (36 mg/kg) against EO771 mammary adenocarcinoma in mice measured as Tumor free/total on day 7. The assay is classed as functional. In outline:
as §1

Assay [18] relates to Mus musculus. In words: Antitumor effect (36 mg/kg) against EO771 mammary adenocarcinoma in mice measured as T/C(treated/control) on day 14. Format: functional. In outline:
as §1

For assay [19], the system named is Mus musculus. In words: Antitumor effect (36 mg/kg) against EO771 mammary adenocarcinoma in mice measured as T/C(treated/control) on day 7. The assay is classed as functional. The method in brief:
as §1

The subject of assay [20] is Mus musculus. In words: Antitumor effect (36 mg/kg) against EO771 mammary adenocarcinoma in mice measured as Toxic deaths/total on day 14. The assay is classed as functional. In outline: as §2
In assay [21] the test system is Mus musculus. Briefly: Antitumor effect (36 mg/kg) against EO771 mammary adenocarcinoma in mice measured as toxic deaths out of 10 mice tested. The assay is classed as functional. The method in brief:
as §2

In assay [22] the test system is Mus musculus. Briefly: Antitumor effect (36 mg/kg) against EO771 mammary adenocarcinoma in mice measured as average weight change on day 7. The assay is classed as functional. The method in brief:
as §1

T2 sequence (P04818 whole entry): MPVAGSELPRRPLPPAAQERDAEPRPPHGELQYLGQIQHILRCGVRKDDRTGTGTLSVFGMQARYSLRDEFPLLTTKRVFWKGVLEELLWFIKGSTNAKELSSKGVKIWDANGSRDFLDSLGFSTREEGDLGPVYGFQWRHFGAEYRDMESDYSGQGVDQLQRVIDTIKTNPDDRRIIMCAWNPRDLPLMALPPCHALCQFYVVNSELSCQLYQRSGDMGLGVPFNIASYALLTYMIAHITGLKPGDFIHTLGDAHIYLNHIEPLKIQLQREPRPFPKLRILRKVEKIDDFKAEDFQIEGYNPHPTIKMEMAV

On to `CN(Cc1cnc2nc(N)nc(N)c2n1)c1ccc(C(=O)N[C@@H](CCC(=O)O)C(=O)O)cc1` [METHOTREXATE], for which the Km – broadly, the substrate concentration at which the rate is half of its maximum – in the assay on L1210 [1] worked out at 4.86 µM. For the same molecule, the values for the AWC in the assay with Mus musculus [2] and in the assay with Mus musculus [3] were 0.8 g and -0.4 g, respectively. Moreover, the Toxic deaths in the assay with Mus musculus [4] is on record as 0. Moreover, the Tumor free/total in the assay with Mus musculus [5] and in the assay on Mus musculus [6] was 0 throughout. Moreover, the T/C with Mus musculus [7] is 0.79; in the assay on Mus musculus [8], 0.74. In addition, the k in the assay with L1210 [9] is 0.21 min⁻¹. Also, the Deaths/total in the assay with Mus musculus [10] was found to be 0.
Regarding `C#CCN(Cc1cnc2nc(N)[nH]c(=O)c2n1)c1ccc(C(=O)NC(CCC(=O)O)C(=O)O)cc1` (stereo not given), the half-maximal inhibitory concentration (IC50) (as a rule, the concentration that inhibits the measured activity by half) on Thymidylate synthase [11] amounted to 3900 nM.
`C#CCN(Cc1ccc2nc(N)nc(O)c2n1)c1ccc(C(=O)NC(CCC(=O)O)C(=O)O)cc1` (stereo not given) gave a 50% inhibitory concentration (IC50) against Thymidylate synthase [12] of 2400 nM.
In the case of `C#CCN(Cc1ccc2[nH]c(N)nc(=O)c2c1)c1ccc(C(=O)NC(CCC(=O)O)C(=O)O)cc1` (stereo not given), the IC50 amounted to 5290 nM in the assay on HL-60, 2610 nM in the assay with L1210 [13] and 1970 nM in the assay with CCRF S-180.
`C#CCN(Cc1cnc2nc(N)nc(O)c2c1)c1ccc(C(=O)NC(CCC(=O)O)C(=O)O)cc1` (stereo not given): the IC50 in the assay on HL-60 came to 721 nM; with L1210 [13], 1500 nM; in the assay with CCRF S-180 it was 2350 nM; on Thymidylate synthase [14], 90 nM.
Take `C#CCN(Cc1cnc2nc(N)nc(N)c2c1C)c1ccc(C(=O)NC(CCC(=O)O)C(=O)O)cc1` (stereo not given): the Ki (as a rule, a dissociation constant, usually derived from enzyme kinetics or from competition with a known ligand) on Dihydrofolate reductase is 0.00687 nM. Besides, in the assay on L1210 [1], the Michaelis constant (Km) came to 0.57 µM. This molecule also gave an IC50 with L1210 [13] of 0.13 nM. Also, the figures for the AWC in the assay with Mus musculus [15] and in the assay with Mus musculus [22] were -0.6 g and -1.9 g, respectively. The Tumor free/total in the assay with Mus musculus [16] and with Mus musculus [17] was 2 throughout. The figures for the T/C with Mus musculus [18] and in the assay with Mus musculus [19] were 0.08 and 0.09, respectively. In the assay on Mus musculus [20], the Deaths/total stood at 0. Also, the Toxic deaths in the assay on Mus musculus [21] came to 0. In the assay with L1210 [9], this molecule displayed a k of 0.24 min⁻¹.
Molecule `C#CCN(Cc1cnc2nc(N)nc(N)c2c1)c1ccc(C(=O)NC(CCC(=O)O)C(=O)O)cc1` (stereo not given) came in with an inhibition constant (Ki) on Dihydrofolate reductase of 0.00585 nM. The Michaelis constant (Km) in the assay on L1210 [1] came to 1.8 µM. Besides, half-maximal inhibition in the assay with L1210 [13] (IC50) required 0.64 nM. Moreover, in the assay on L1210 [9], the k was 0.23 min⁻¹.
